The values that follow come from ChEMBL document CHEMBL1949561, “Synthesis and triplex-forming ability of oligonucleotides bearing 1-substituted 1H-1,2,3-triazole nucleobases” (Bioorg Med Chem, 2011).

Holding throughout (assay type): nucleic-acid assay
For assay [1], the system named is Nucleic Acid. Description: Binding affinity to5'-GCTAAAAAGACAGAGAGATCG-3'/5'- CGATCTCTCTGTCTTTTTAGC-3' double stranded DNA assessed as melting temperature at 1.5 uM in sodium phosphate buffer at pH 7 by UV spectrophotometric analysis. Put shortly: (§1)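 UV melting of triplexes between each modified TFO and the 21-bp duplex target, in 7 mM sodium phosphate buffer (pH 7.0), 140 mM KCl and 10 mM MgCl₂. Each oligonucleotide at 1.5 µM final. Absorbance followed at 260 nm from 5 °C to 85 °C, scanned at 0.5 °C/min, to give Tm.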

Assay [2] concerns Nucleic Acid. Nature of the assay: Binding affinity to 5'-GCTAAAAAGATAGAGAGATCG-3'/5'- CGATCTCTCTATCTTTTTAGC-3' double stranded DNA assessed as melting temperature at 1.5 uM in sodium phosphate buffer at pH 7 by UV spectrophotometric analysis. The procedure, abridged:
as §1

Assay [3] has as its system Nucleic Acid. Nature of the assay: Binding affinity to 5'-GCTAAAAAGAGAGAGAGATCG-3'/5'- CGATCTCTCTCTCTTTTTAGC-3' double stranded DNA assessed as melting temperature at 1.5 uM in sodium phosphate buffer at pH 7 by UV spectrophotometric analysis. The procedure, abridged:
as §1

In assay [4] the test system is Nucleic Acid. Description: Binding affinity to 5'-GCTAAAAAGAAAGAGAGATCG-3'/5'- CGATCTCTCTTTCTTTTTAGC-3' double stranded DNA assessed as melting temperature at 1.5 uM in sodium phosphate buffer at pH 7 by UV spectrophotometric analysis. The procedure, abridged:
as §1

Take `Cc1cn([C@H]2C[C@H](OP(=O)(O)OC[C@H]3O[C@@H](n4cc(C)c(=O)[nH]c4=O)C[C@@H]3OP(=O)(O)OC[C@H]3O[C@@H](n4cc(C)c(N)nc4=O)C[C@@H]3OP(=O)(O)OC[C@H]3O[C@@H](n4cc(C)c(=O)[nH]c4=O)C[C@@H]3OP(=O)(O)OC[C@H]3O[C@@H](n4cc(C)c(N)nc4=O)C[C@@H]3OP(=O)(O)OC[C@H]3O[C@@H](n4cc(C)c(=O)[nH]c4=O)C[C@@H]3OP(=O)(O)OC[C@H]3O[C@@H](c4cn(-c5cccc(O)c5)nn4)C[C@@H]3OP(=O)(O)OC[C@H]3O[C@@H](n4cc(C)c(=O)[nH]c4=O)C[C@@H]3OP(=O)(O)OC[C@H]3O[C@@H](n4cc(C)c(N)nc4=O)C[C@@H]3OP(=O)(O)OC[C@H]3O[C@@H](n4cc(C)c(=O)[nH]c4=O)C[C@@H]3OP(=O)(O)OC[C@H]3O[C@@H](n4cc(C)c(=O)[nH]c4=O)C[C@@H]3OP(=O)(O)OC[C@H]3O[C@@H](n4cc(C)c(=O)[nH]c4=O)C[C@@H]3OP(=O)(O)OC[C@H]3O[C@@H](n4cc(C)c(=O)[nH]c4=O)C[C@@H]3OP(=O)(O)OC[C@H]3O[C@@H](n4cc(C)c(=O)[nH]c4=O)C[C@@H]3O)[C@@H](COP(=O)(O)O[C@H]3C[C@H](n4cc(C)c(=O)[nH]c4=O)O[C@@H]3CO)O2)c(=O)nc1N`: the Tm was 21 °C in the assay on Nucleic Acid [1], 14 °C in the assay with Nucleic Acid [2], below 10 °C in the assay on Nucleic Acid [3] and below 10 °C with Nucleic Acid [4].
For `Cc1cn([C@H]2C[C@H](OP(=O)(O)OC[C@H]3O[C@@H](n4cc(C)c(=O)[nH]c4=O)C[C@@H]3OP(=O)(O)OC[C@H]3O[C@@H](n4cc(C)c(N)nc4=O)C[C@@H]3OP(=O)(O)OC[C@H]3O[C@@H](n4cc(C)c(=O)[nH]c4=O)C[C@@H]3OP(=O)(O)OC[C@H]3O[C@@H](n4cc(C)c(N)nc4=O)C[C@@H]3OP(=O)(O)OC[C@H]3O[C@@H](n4cc(C)c(=O)[nH]c4=O)C[C@@H]3OP(=O)(O)OC[C@H]3O[C@@H](c4cn(-c5cccnc5O)nn4)C[C@@H]3OP(=O)(O)OC[C@H]3O[C@@H](n4cc(C)c(=O)[nH]c4=O)C[C@@H]3OP(=O)(O)OC[C@H]3O[C@@H](n4cc(C)c(N)nc4=O)C[C@@H]3OP(=O)(O)OC[C@H]3O[C@@H](n4cc(C)c(=O)[nH]c4=O)C[C@@H]3OP(=O)(O)OC[C@H]3O[C@@H](n4cc(C)c(=O)[nH]c4=O)C[C@@H]3OP(=O)(O)OC[C@H]3O[C@@H](n4cc(C)c(=O)[nH]c4=O)C[C@@H]3OP(=O)(O)OC[C@H]3O[C@@H](n4cc(C)c(=O)[nH]c4=O)C[C@@H]3OP(=O)(O)OC[C@H]3O[C@@H](n4cc(C)c(=O)[nH]c4=O)C[C@@H]3O)[C@@H](COP(=O)(O)O[C@H]3C[C@H](n4cc(C)c(=O)[nH]c4=O)O[C@@H]3CO)O2)c(=O)nc1N`, the Tm was determined as 24 °C in the assay with Nucleic Acid [1], 15 °C in the assay with Nucleic Acid [2], 15 °C with Nucleic Acid [3] and 12 °C with Nucleic Acid [4].
For the molecule `Cc1cn([C@H]2C[C@H](OP(=O)(O)OC[C@H]3O[C@@H](n4cc(C)c(=O)[nH]c4=O)C[C@@H]3OP(=O)(O)OC[C@H]3O[C@@H](n4cc(C)c(N)nc4=O)C[C@@H]3OP(=O)(O)OC[C@H]3O[C@@H](n4cc(C)c(=O)[nH]c4=O)C[C@@H]3OP(=O)(O)OC[C@H]3O[C@@H](n4cc(C)c(N)nc4=O)C[C@@H]3OP(=O)(O)OC[C@H]3O[C@@H](n4cc(C)c(=O)[nH]c4=O)C[C@@H]3OP(=O)(O)OC[C@H]3O[C@@H](c4cn(-c5ccccc5C(=O)O)nn4)C[C@@H]3OP(=O)(O)OC[C@H]3O[C@@H](n4cc(C)c(=O)[nH]c4=O)C[C@@H]3OP(=O)(O)OC[C@H]3O[C@@H](n4cc(C)c(N)nc4=O)C[C@@H]3OP(=O)(O)OC[C@H]3O[C@@H](n4cc(C)c(=O)[nH]c4=O)C[C@@H]3OP(=O)(O)OC[C@H]3O[C@@H](n4cc(C)c(=O)[nH]c4=O)C[C@@H]3OP(=O)(O)OC[C@H]3O[C@@H](n4cc(C)c(=O)[nH]c4=O)C[C@@H]3OP(=O)(O)OC[C@H]3O[C@@H](n4cc(C)c(=O)[nH]c4=O)C[C@@H]3OP(=O)(O)OC[C@H]3O[C@@H](n4cc(C)c(=O)[nH]c4=O)C[C@@H]3O)[C@@H](COP(=O)(O)O[C@H]3C[C@H](n4cc(C)c(=O)[nH]c4=O)O[C@@H]3CO)O2)c(=O)nc1N`, the Tm in the assay with Nucleic Acid [1] is 17 °C; with Nucleic Acid [2] it was 15 °C; with Nucleic Acid [3], 12 °C; with Nucleic Acid [4] it was below 10 °C.
